Calls of active or inactive are those of the source.
How the values were obtained:
BT-474 = assay: Antiproliferative activity in human BT-474 cells assessed as cell growth at 1 uM by CCK-8 assay; assay type: functional, cell-based
Outline: (§1)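 Cells grown in 10% FBS medium (DMEM for BT-474 and MDA-MB-231) and seeded at 3000 cells/well, adhering overnight. Exposed to 1 μM for 48 h, with DMSO as control. Growth read by CCK-8 as background-subtracted signal normalized to the DMSO control. Mean ± SD of triplicates.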

MDA-MB-231 [1] = assay: Antiproliferative activity in human MDA-MB-231 cells assessed as cell growth at 1 uM by CCK-8 assay; assay type: functional, cell-based; outline: as §1
MDA-MB-231 [2] = assay: Inhibition of cell migration in human MDA-MB-231 cells at 1 uM by transwell invasion assay; assay type: functional, cell-based
Outline: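 Invasion assay: 1 × 10^5 cells seeded in Matrigel-coated upper Boyden chamber; lower chamber held serum-free medium with 100 nM LPA. After 24 or 48 h, invaded cells stained with crystal violet and counted.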

BT-549 [3] = assay: Effect on human BT-549 cells assessed as suppression of tumor sphere formation at 1 uM by Tumor sphere assay; assay type: functional, cell-based
MDA-MB-231 [4] = assay: Antitumor activity against human MDA-MB-231 cells xenografted in BALB/c nude mouse model assessed as reduction of tumor size in the presence of osimertinib at 35 mg/kg/day, sc administered every 2 days for 30 days; assay type: functional, organism-based; settings: time 30.0 day
Outline: (§2)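 MDA-MB-231 xenografts used 1 × 10^6 cells injected subcutaneously into female BALB/c nude mice (4–6 weeks). Animals were split into four groups (n = 7) at ~100 mm3: vehicle, osimertinib 10 mg/kg, 35 mg/kg agent, or the combination, each given every 2 days. Volume was measured by calliper as length × width²/2; tumours were weighed at end.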

BT-549 [5] = assay: Antiproliferative activity in human BT-549 cells assessed as cell viability at 1 uM by CCK-8 assay; assay type: functional, cell-based
MDA-MB-231 [6] = assay: Antitumor activity against human MDA-MB-231 cells xenografted in BALB/c nude mouse model assessed as reduction of tumor weight in the presence of osimertinib at 35 mg/kg/day, sc administered every 2 days for 30 days; assay type: functional, organism-based; settings: time 30.0 day; outline: as §2
MDA-MB-231 [7] = assay: Antiproliferative activity in human MDA-MB-231 cells assessed as inhibited cell growth at 1 uM by CCK-8 assay; assay type: functional, cell-based
MDA-MB-231 [8] = assay: Antiproliferative activity in human MDA-MB-231 cells assessed as reduction in size of tumor sphere at 1 uM by Tumor sphere assay; assay type: functional, cell-based
MDA-MB-231 [9] = assay: Induction of apoptosis in human MDA-MB-231 cells assessed as caspase-3 cleavage in the presence of osimertinib at 1 uM by Western blotting analysis; assay type: functional, cell-based
BT-549 [10] = assay: Antiproliferative activity in human BRD4-knockdown BT-549 cells assessed as cell growth at 1 uM by CCK-8 assay; assay type: functional, cell-based
Outline: (§3)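 Vector control or BRD4-knockdown cells, 3000/well, adhered overnight, then DMSO or osimertinib for 48 h; growth by CCK-8, normalized to DMSO-treated control. Triplicates, mean ± SD; one-way ANOVA, vehicle vs osimertinib in knockdown clones.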

BT-549 [11] = assay: Induction of apoptosis in human BT-549 cells in the presence of osimertinib at 1 uM by flow cytometry analysis; assay type: functional, cell-based
Outline: (§4)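 Cells given JQ1 and/or osimertinib, then stained with Annexin V-FITC plus propidium iodide (10 min, room temperature, dark; 1 × 10^6 cells/ml in binding buffer after two PBS washes) and analysed by flow cytometry; one-way ANOVA.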

MDA-MB-231 [12] = assay: Induction of apoptosis in human MDA-MB-231 cells in the presence of osimertinib at 1 uM by flow cytometry analysis; assay type: functional, cell-based; outline: as §4
BT-549 [13] = assay: Inhibition of cell migration in human BT-549 cells at 1 uM by transwell invasion assay; assay type: functional, cell-based
BT-549 [14] = assay: Antiproliferative activity in human BT-549 cells assessed as reduction in size of tumor sphere at 1 uM by Tumor sphere assay; assay type: functional, cell-based
MDA-MB-231 [15] = assay: Effect on human MDA-MB-231 cells assessed as suppression of tumor sphere formation at 1 uM by Tumor sphere assay; assay type: functional, cell-based
MDA-MB-231 [16] = assay: Antiproliferative activity in human BRD4-knockdown MDA-MB-231 cells assessed as cell growth at 1 uM by CCK-8 assay; assay type: functional, cell-based; outline: as §3
BT-549 [17] = assay: Antiproliferative activity in human BT-549 cells assessed as reduction in cell growth at 1 uM by CCK-8 assay; assay type: functional, cell-based
MDA-MB-231 [18] = assay: Antiproliferative activity in human MDA-MB-231 cells assessed as reduction in cell growth at 1 uM by CCK-8 assay; assay type: functional, cell-based
BT-549 [19] = assay: Antiproliferative activity in human BT-549 cells assessed as reduced cell growth co-treated with XMD8-92 at 1 uM by CCK-8 assay; assay type: functional, cell-based
Outline: (§5)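 MDA-MB-231 (DMEM + 10% FBS) or BT549 (RPMI-1640 + 10% FBS) seeded at 3000 cells/well and left to adhere overnight. Treated 48 h with the kinase inhibitors alone, combined, or together with JQ1. Growth measured by CCK-8 and normalized to the DMSO-treated control after background subtraction. Triplicates, mean ± SD, one-way ANOVA against JQ1 alone.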

MDA-MB-231 [20] = assay: Effect on human MDA-MB-231 cells assessed as EGFR protein expression at 1 uM by Western blot analysis; assay type: functional, cell-based
MDA-MB-231 [21] = assay: Antiproliferative activity in human MDA-MB-231 cells assessed as reduced cell growth co-treated with XMD8-92 at 1 uM by CCK-8 assay; assay type: functional, cell-based; outline: as §5
MDA-MB-231 [22] = assay: Effect on human MDA-MB-231 cells assessed as RSK3 protein expression in the presence of XMD8-92 at 1 uM by Western blot analysis; assay type: functional, cell-based
BT-549 [23] = assay: Effect on human BT-549 cells assessed as RPS6KA2 protein expression by Western blot analysis; assay type: functional, cell-based
BT-549 [24] = assay: Effect on human BT-549 cells assessed as JunD protein expression by Western blot analysis; assay type: functional, cell-based
MDA-MB-231 [25] = assay: Effect on human MDA-MB-231 cells assessed as JunD protein expression by Western blot analysis; assay type: functional, cell-based
MDA-MB-231 [26] = assay: Effect on human MDA-MB-231 cells assessed as RPS6KA2 protein expression by Western blot analysis; assay type: functional, cell-based
MDA-MB-231 [27] = assay: Effect on human MDA-MB-231 cells assessed as decrease in RSK3 protein expression in the presence of GDC-0994 at 1 uM by Western blot analysis; assay type: functional, cell-based
BT-549 [28] = assay: Antiproliferative activity in human BT-549 cells assessed as reduced cell growth co-treated with GDC-0994 at 1 uM by CCK-8 assay; assay type: functional, cell-based; outline: as §5
MDA-MB-231 [29] = assay: Antiproliferative activity in human MDA-MB-231 cells assessed as reduced cell growth co-treated with GDC-0994 at 1 uM by CCK-8 assay; assay type: functional, cell-based; outline: as §5

CN1CCN(c2ccc(-c3ccncc3-c3cc(F)c(O)c(F)c3)cc2)CC1
active: Activity (BT-474) | Activity (MDA-MB-231 [1])

C=CC(=O)Nc1cc(Nc2nccc(-c3cn(C)c4ccccc34)n2)c(OC)cc1N(C)CCN(C)C
active: inhibition (MDA-MB-231 [2]) | Activity (BT-549 [3]) | Activity (MDA-MB-231 [4]) | Activity (BT-549 [5]) | Activity (MDA-MB-231 [6]) | Activity (MDA-MB-231 [7]) | Activity (MDA-MB-231 [8]) | Activity (MDA-MB-231 [9]) | Activity (BT-549 [10]) | Activity (BT-549 [11]) | Activity (MDA-MB-231 [12]) | inhibition (BT-549 [13]) | Activity (BT-549 [14]) | Activity (MDA-MB-231 [15]) | Activity (MDA-MB-231 [16])

Oc1c(F)cc(-c2cnccc2-c2ccc(N3CCOCC3)cc2)cc1F
active: Activity (BT-474) | Activity (MDA-MB-231 [1])

C[S+]([O-])c1ccc(-c2nc(-c3ccc(F)cc3)c(-c3ccncc3)[nH]2)cc1 (stereo not drawn)
active: Activity (BT-549 [17]) | Activity (MDA-MB-231 [18])

Cn1nccc1Nc1nccc(-c2ccn([C@H](CO)c3ccc(Cl)c(F)c3)c(=O)c2)n1
active: Activity (BT-549 [19]) | Activity (MDA-MB-231 [20]) | Activity (MDA-MB-231 [21]) | Activity (MDA-MB-231 [22])

COc1cc2c(cc1-c1c(C)noc1C)ncc1[nH]c(=O)n([C@H](C)c3ccccn3)c12
active: Activity (BT-549 [23]) | Activity (BT-549 [5]) | Activity (BT-549 [24]) | Activity (MDA-MB-231 [25]) | Activity (MDA-MB-231 [26])

CCNC(=O)C[C@@H]1N=C(c2ccc(Cl)cc2)c2cc(OC)ccc2-n2c(C)nnc21
active: Activity (BT-549 [23]) | Activity (BT-549 [5]) | Activity (BT-549 [24]) | Activity (MDA-MB-231 [25]) | Activity (MDA-MB-231 [26])

CCOc1cc(N2CCC(O)CC2)ccc1Nc1ncc2c(n1)N(C)c1ccccc1C(=O)N2C
active: Activity (MDA-MB-231 [27]) | Activity (BT-549 [28]) | Activity (MDA-MB-231 [29])
